Among the data in ChEMBL document CHEMBL3259725, “Synthesis of stable aromatic and heteroaromatic sulfonyl-amidoximes and evaluation of their antioxidant and lipid peroxidation activity” (Eur J Med Chem, 2014) are Activity, inhibition and IC50 values, retold here.

Calls of active or inactive are those of the source. No cut-off for these calls is given here.

Common to all, as to assay type: functional
The test system of test [1] is Radical scavenging activity. The experiment in a line: Antioxidant activity assessed as reduction of DPPH free radical formation at 100 uM after 60 mins relative to control. Further details: scale not given: the % may be the effect or the level left. The method, boiled down: (§1)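 Compounds at a final 100 concentration were mixed with the stable radical DPPH, using ethanol as the control solution. Absorbance at 517 nm was read after 20 and 60 min at room temperature. Each assay was run at least in triplicate.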

For test [2], the system named is Radical scavenging activity. Nature of the test: Antioxidant activity assessed as reduction of DPPH free radical formation at 100 uM after 20 mins relative to control. The arrangement: scale not given: the % may be the effect or the level left. In a few lines: as §1
Test [3] in a line: Antioxidant activity assessed as inhibition of AAPH-induced linoleic acid peroxidation at 100 uM by UV spectrophotometric analysis relative to control. The method, boiled down:
(§2)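 Linoleic acid dispersion (16 mM stock) in 0.05 M phosphate buffer, pH 7.4, pre-equilibrated at 37 °C. Oxidation was started with AAPH (40 mM stock solution) as radical initiator, with test compound added in DMSO. Conjugated diene hydroperoxide formation was followed as the rise in absorbance at 234 nm at 37 °C. The control contained the same level of DMSO without antioxidant.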

The nature of test [4]: Antioxidant activity assessed as inhibition of Fe3+/ascorbic acid-induced hydroxyl radical formation by measuring DMSO-induced formaldehyde production at 100 uM after 30 mins relative to control. The method, boiled down: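 Hydroxyl radicals were generated by Fe3+/ascorbic acid in 50 mM phosphate buffer, pH 7.4, containing 0.1 mM EDTA and 33 mM DMSO, with compounds at 0.1 mM. Radical yield was measured as formaldehyde formed from DMSO oxidation, determined by the Nash method.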

Test [5] can be described thus: Antioxidant activity assessed as inhibition of AAPH-induced linoleic acid peroxidation by UV spectrophotometric analysis. In a few lines:
as §2

For the compound `CCCCCCCCCCCCCCCCS(=O)(=O)O/N=C(\N)c1ccc([N+](=O)[O-])cc1`, the figures for the Activity in test [1] and in test [2] were 24% and 21%, respectively. The values for the inhibition in test [3] and in test [4] were 3% and 100%, respectively.
The matching figures for `CCCCCCCCCCS(=O)(=O)O/N=C(\N)c1ccc([N+](=O)[O-])cc1`: 12%, 3%, “inactive” and 48%.
`Cc1ccc(S(=O)(=O)O/N=C(\N)c2ccccn2)cc1`: the Activity stood at 4% in test [1] and 5% in test [2]. Further, the inhibition in test [4] came out at 72%. The IC50 in test [5] is 80 µM.
On to `N/C(=N\O)c1ccccn1`, for which the Activity in test [1] came out at 14%; in test [2] it was 11%. The inhibition entry in test [3] is “inactive”. Further, the inhibition in test [4] worked out at 81%.
Turning to `CCCS(=O)(=O)O/N=C(\N)c1ccc([N+](=O)[O-])cc1`, the results for the Activity in test [1] and in test [2] were 19% and 10%, respectively. Besides, the results for the inhibition in test [3] and in test [4] were 22% and 75%, respectively.
The like results for `Cc1ccc(S(=O)(=O)O/N=C(\N)c2ccc([N+](=O)[O-])cc2)cc1` were, in that order, 11%, 10%, 25% and 78%.
Take `N/C(=N\OS(=O)(=O)c1ccc([N+](=O)[O-])cc1)c1ccc([N+](=O)[O-])cc1`: the Activity in test [1] was 38%; in test [2] it was 34%. Moreover, in test [4], the inhibition entry was “inactive”. Also, in test [5], the IC50 is 66.5 µM.
Turning to `N/C(=N\O)c1ccc([N+](=O)[O-])cc1`, the Activity in test [1] was found to be 4%; in test [2] it was 3%. Further, the inhibition in test [3] was 41%; in test [4], 85%.
The like results for `N=C(NOS(=O)(=O)c1ccccc1)c1ccccn1` were, in that order, “inactive”, 4%, 30% and 32%.
Regarding `N=C(NOS(=O)(=O)c1ccccc1)c1ccncc1`, the Activity was determined as 11% in test [1] and 2% in test [2]. The inhibition in test [3] was 22%; in test [4], 44%.
Turning to `CC(Cc1ccc(O)c(O)c1)C(C)Cc1ccc(O)c(O)c1` (stereo unspecified), the results for the Activity in test [1] and in test [2] were 81% and 77%, respectively.
As to `N/C(=N\OS(=O)(=O)c1ccc([N+](=O)[O-])cc1)c1cccnc1`, the Activity in test [1] amounted to 11%; in test [2] it was 8%. For the same compound, the inhibition in test [4] came to 18%. In addition, in test [5], the IC50 was found to be 85 µM.
Turning to `CCCCCCCCCCS(=O)(=O)O/N=C(\N)c1ccncc1`, the Activity came to 21% in test [1] and 14% in test [2]. Besides, the inhibition turned out to be 28% in test [3] and 70% in test [4].
For `Cc1c(C)c2c(c(C)c1O)CCC(C)(C(=O)O)O2` (stereo unspecified) [TROLOX], in test [4], the inhibition was found to be 88%. For the same compound, in test [5], the IC50 is 55 µM.
In the case of `NC(=NO)c1ccncc1`, the values for the Activity in test [1] and in test [2] were 7% and 3%, respectively. Moreover, in test [3], the inhibition result was “inactive”. Also, the inhibition in test [4] was found to be 87%.
The like results for `Cc1ccc(S(=O)(=O)O/N=C(\N)c2ccncc2)cc1` were, in that order, “inactive”, “inactive”, “inactive” and 32%.
The matching figures for `NC(=NOS(=O)(=O)c1ccc([N+](=O)[O-])cc1)c1ccncc1`: 20%, 13%, 49% and 0%.
As to `N/C(=N\OS(=O)(=O)c1ccccc1)c1ccc([N+](=O)[O-])cc1`, the Activity in test [1] is 8.4%; in test [2], 4%. Besides, the inhibition in test [3] came to 5%; in test [4], 34%.
The like results for `CCCCCCCCCCS(=O)(=O)O/N=C(\N)c1cccnc1` were, in that order, 24%, 20%, 33% and 72%.
As for `Cc1ccc(S(=O)(=O)O/N=C(\N)c2cccnc2)cc1`, the Activity was determined as 41% in test [1] and 34% in test [2]. In addition, the inhibition turned out to be 43% in test [3] and 95% in test [4].
The matching figures for `CCCCCCCCCCS(=O)(=O)O/N=C(\N)c1ccccn1`: 10%, 11%, 46% and 79%.
Turning to `N=C(NOS(=O)(=O)c1ccccc1)c1cccnc1`, the results for the Activity in test [1] and in test [2] were 25% and 24%, respectively. Besides, the inhibition was 21% in test [3] and 28% in test [4].
The matching figures for `CCCCCCCCCCCCCCCCS(=O)(=O)O/N=C(\N)c1ccncc1`: 21%, 14%, 12% and “inactive”.
As to `N/C(=N\OS(=O)(=O)c1ccc([N+](=O)[O-])cc1)c1ccccn1`, the Activity in test [1] and in test [2] was 32% throughout. Besides, the inhibition in test [4] turned out to be 98%. Besides, in test [5], the IC50 worked out at 72 µM.
With `CCCCCCCCCCCCCCCCS(=O)(=O)O/N=C(\N)c1cccnc1`, the results for the Activity in test [1] and in test [2] were 16% and 7%, respectively. For the same compound, in test [4], the inhibition came to 69%. For the same compound, the IC50 in test [5] was determined as 70 µM.
On to `CCCS(=O)(=O)O/N=C(\N)c1ccncc1`, for which, in test [1], the Activity worked out at 4%. Further, the result in test [2] was inactive. For the same compound, the inhibition entry in test [3] was “inactive”. In addition, in test [4], the inhibition amounted to 66%.
Consider `N/C(=N\O)c1cccnc1`, for which the values for the Activity in test [1] and in test [2] were 15% and 12%, respectively. Besides, the inhibition entry in test [3] was “inactive”. Moreover, the inhibition in test [4] was 60%.
As to `CCCS(=O)(=O)O/N=C(\N)c1ccccn1`, the Activity in test [1] was found to be 1%; in test [2], 6%. For the same compound, in test [3], the inhibition result was “inactive”. Moreover, the inhibition in test [4] stood at 83%.
The matching figures for `CCCS(=O)(=O)O/N=C(\N)c1cccnc1`: 27%, 23%, 16% and 63%.
Take `CCCCCCCCCCCCCCCCS(=O)(=O)O/N=C(\N)c1ccccn1`: the Activity in test [1] was found to be 1%; in test [2], 4%. In addition, the inhibition in test [3] came to 21%. The inhibition result in test [4] is “inactive”.
